Bioassay records as filed in PubChem.
An excerpt weighted towards active compounds, which were near 1.4% of everything screened.
CAL PDZ FP-1: human CAL PDZ-peptide interaction inhibition | 330,000 compounds, 0.02% hits | purified CAL PDZ, TMR-peptide fluorescence polarization, 1 h | Q9HD26 | inhibition, % at 20 µM;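 active = highest replicate inhibition of at least 40%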;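 note: plate controls were DMSO neutral control wells for no effect and unlabeled competitor peptide control wells for full effect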
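Material: tagged CAL PDZ domain; buffer or medium: 25 mM sodium phosphate pH 7.4, 150 mM NaCl, TCEP, IgG, Thesit; compound dosing: single point, 20 µM; schedule: 1 h incubation at room temperature before polarization reading; measured by: FP readout, S and P plane fluorescence; read-out basis: percent inhibition from loss of millipolarization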
CAL PDZ FP-2: blocks peptide binding to the human CAL PDZ domain. Q9HD26. purified CAL PDZ, TMR-peptide fluorescence polarization, 1 h. inhibition, % at 24.9 µM. 300,000 compounds, 0.92% hits. AID 602252;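 active = mean inhibition of at least 30% with at least half of replicates also reaching 30%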;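 note: 0% = DMSO neutral control and 100% = excess unlabeled competitor peptide PRC23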
CDK5 p35 inh: blocks human CDK5/p35 kinase activity; Q00535+Q15078; Recombinant CDK5/p35, ADP-Glo luminescence, 60 min; inhibition, % at 10 µM; 330,000 compounds, 0.01% hits; AID 488839;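 active = highest replicate inhibition of at least 50% and at least 75% of replicates reaching 50%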;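 note: plate controls were DMSO neutral control for no effect and GW8510 at 10 µM for full effect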
Target sequence (Q00535 whole entry, looked up): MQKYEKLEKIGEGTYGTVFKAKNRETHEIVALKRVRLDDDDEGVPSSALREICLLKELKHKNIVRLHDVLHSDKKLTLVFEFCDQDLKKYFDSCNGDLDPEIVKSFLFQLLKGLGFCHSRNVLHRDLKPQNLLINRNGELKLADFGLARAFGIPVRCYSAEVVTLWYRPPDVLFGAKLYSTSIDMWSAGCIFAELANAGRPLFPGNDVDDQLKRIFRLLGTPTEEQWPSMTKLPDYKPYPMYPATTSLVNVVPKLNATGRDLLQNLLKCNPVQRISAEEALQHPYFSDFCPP
Target sequence (Q15078 whole entry, looked up): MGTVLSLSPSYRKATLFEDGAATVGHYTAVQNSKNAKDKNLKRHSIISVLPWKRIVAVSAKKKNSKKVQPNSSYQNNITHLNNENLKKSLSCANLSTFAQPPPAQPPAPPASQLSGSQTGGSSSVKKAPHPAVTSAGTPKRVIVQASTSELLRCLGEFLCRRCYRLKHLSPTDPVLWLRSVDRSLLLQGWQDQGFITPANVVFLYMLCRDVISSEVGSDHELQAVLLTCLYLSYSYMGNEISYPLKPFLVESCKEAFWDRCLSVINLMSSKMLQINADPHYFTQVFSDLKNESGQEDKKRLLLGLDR
Dyrk1A ADPGlo: Dyrk1A (rat) kinase inhibition; inhibition, % at 12.5 µM; Q63470; ADP-Glo luminescence, NFATc1 peptide; 310,000 compounds, 0.43% hits; AID 504441; in the data active = inhibition above about 50%;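 note: plate controls were vehicle with enzyme for no effect and no enzyme for full effect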
TbMetRS inhib: blocks T. brucei methionyl-tRNA synthetase activity; purified T. brucei MetRS, ATP depletion, Kinase-Glo luminescence; inhibition, % at 11.9 µM; 360,000 compounds, 0.4% hits;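 active = inhibition above a per-plate cutoff of the control wells' mean inhibition plus 3 SD, cut at about 5.5% in these data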;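 note: 0% = DMSO wells median and 100% = median of wells with control inhibitor compound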
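Measured by: Kinase-Glo luciferase luminescence reporting remaining unconsumed ATP. Material: purified T. brucei MetRS enzyme. Doses: 11.9 µM compound single dose, 0.9% DMSO. Medium: HEPES buffer containing pyrophosphatase, BSA, spermine, DTT. Times: 15 min preincubation, 2 h reaction, all 25 °C. Reagent: methionine, ATP and bulk E. coli tRNA.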
PvdQ acylase: P. aeruginosa PvdQ acylase inhibition; purified PvdQ acylase, fluorescence plate reader; inhibition, % at 10 µM; 340,000 compounds, 0.063% hits; in the data active = inhibition above about 30%, passing the limit was not always enough;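 note: 0% = vehicle neutral wells and 100% = reference inhibitor wells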
* hit, by the source's call; / = not tested or not shown; + = active, no number.

SMILES	CAL PDZ FP-1	CAL PDZ FP-2	CDK5 p35 inh	Dyrk1A ADPGlo	TbMetRS inhib	PvdQ acylase
Cc1ccc(S(=O)(=O)NCCCCCCNS(=O)(=O)c2ccc(C)cc2)cc1	/	/	/	/	0	/
C=C(C)CN(CC)C(=O)CSc1ccc(S(=O)(=O)N2CCN(Cc3ccccc3)CC2)cn1	-1	69*	-1	-4	1	-18
CC(C)c1ccc(S(=O)(=O)N2CCN(C(=O)c3cccc(F)c3)CC2)cc1	1	46*	3	/	-1	-18
O=C(OCC(=O)N1CCCC1)c1cncc(Br)c1	/	-5	1	7	-1	12
CC(=O)N(CN1C(=O)c2ccccc2C1=O)c1cccc(C)c1	-1	7	0	3	0	-1
CCOC(=O)C1(CCOc2ccccc2)CCN(Cc2ccc(C)o2)CC1	-1	53*	-2	0	0	-13
CCCCCC(=O)N1C[C@H](O)[C@@H](n2cc(C3CC3)nn2)C[C@@H]1c1ccc(C)cc1	/	/	/	/	0	/
COCCn1c(C)cc(C2=NNC(=Nc3ccccc3)SC2)c1C	-1	+	0	1	-2	-7
CC(C(=O)NCC1CCCO1)N1C(=O)C2C3CC(C(Br)C3Br)C2C1=O (stereo unspecified)	1	109*	2	/	0	-13
O=[N+]([O-])c1ccc(N=Nc2c(O)[nH]c3ccc(F)cc23)cc1	/	42*	2	2	-1	-12
C=CCn1cnnc1SCC(=O)N(C)CC1COc2ccccc2O1 (stereo unspecified)	0	48*	1	2	0	-4
CC(C)OC(=O)/C(C#N)=C/c1ccc(-c2ccc(SC(F)F)cc2)o1	-1	3	0	-3	0	-9
COc1ccc(C(=O)NC(C)CCc2ccccc2)cc1[N+](=O)[O-] (stereo unspecified)	0	-2	0	6	0	-12
C[C@H](O)[C@@H]1C(=O)N2CCc3c([nH]c4ccccc34)[C@@H]2C[C@@H]1N(C)C(=O)Nc1cccc2ccccc12	/	/	/	/	1	/
CSc1ccc(Cn2nnc(C(=O)NCc3ccccc3)c2N)cc1	0	-9	0	-3	0	-6
O=C(NCCc1ccccc1)c1ccc(NC(=O)C2CC2)cc1	-1	59*	1	-1	0	-14
Cc1ccccc1N(CC(=O)O)S(C)(=O)=O	1	-3	-2	2	0	-11
Cc1cc(=O)c2ccccc2[nH]1	2	-3	0	13	-1	-8
CCN(C(=O)C(C)OC(=O)C1C(C(=O)OC)=C(C)NC(C)=C1C(=O)OC)c1ccccc1 (stereo unspecified)	-2	-4	1	/	1	7
CCOC(=O)/C=C1/SCC(=O)N1Cc1ccc(Br)cc1	-1	-3	-2	-4	0	-16
CC(Sc1nc(-c2ccccc2)c(-c2ccccc2)[nH]1)C(=O)NCC1CCCO1 (stereo unspecified)	/	/	/	/	0	/
CCNc1c([N+](=O)[O-])c(=O)oc2ccccc12	-2	56*	-2	10	0	-11
COc1ccc(C(C(=O)Nc2ccc(F)cc2)N2CCN(C(=O)c3ccco3)CC2)cc1 (stereo unspecified)	/	/	/	/	0	/
CSc1ccccc1NC(=O)CN1CCN(S(=O)(=O)c2ccccc2[N+](=O)[O-])CC1	-1	+	0	/	-1	-20
CCc1nc2ccc(C(=O)NCC3CCCCC3)cn2c1N(C)Cc1nccs1	/	/	/	/	0	/
SMILES	CAL PDZ FP-1	CAL PDZ FP-2	CDK5 p35 inh	Dyrk1A ADPGlo	TbMetRS inhib	PvdQ acylase
Oc1ccc(Nc2nc(-c3ccc4ccccc4c3)cs2)cc1	2	/	-1	1	0	-16
O=C(c1[nH]c(C(F)(F)F)nc1-c1ccccc1)N1CCC(Cc2ccccc2)CC1	/	/	/	/	0	/
CCOC(=O)[C@]12CCCC=C1N(Cc1cccc3ccccc13)C(=O)[C@H](CC(=O)N1CCCCC1)C2	/	/	/	/	-1	/
C=CCn1c(SC2CCOC2=O)nc2sc(C)c(C)c2c1=O (stereo unspecified)	/	49*	0	12	0	-16
O=C(Nc1ccc(S(=O)(=O)N2CCCCC2)cc1)c1ccccc1Cl	-2	-2	0	-1	-1	-1
COc1ccc2cc(C3CC=C(CO)CN3S(=O)(=O)c3ccccc3[N+](=O)[O-])n(C(=O)OC(C)(C)C)c2c1 (stereo unspecified)	/	/	/	/	-1	/
CC(=O)NC(Cc1ccccc1)C(C)=O (stereo unspecified)	33	100*	-2	6	0	-16
O=C(Nc1ccc2nc(-c3cccnc3)[nH]c2c1)c1ccco1	-4	/	-2	0	0	-10
O=C1N(c2ccccc2)C[C@@H]2C[C@@H](c3cc4ccccc4o3)N3CCC[C@@]123	/	-6	6	-2	-1	42*
CC(C)c1ccc(NC(=O)c2cc(Br)ccc2Br)cc1	0	37*	0	-1	0	12
Cc1nc(SCC(=O)O)c(C#N)c2c1CCCC2	-4	76*	2	-4	0	-9
COc1ccc(Cn2c(-c3ccco3)nc3oc4cc(OC)ccc4c(=O)c3c2=O)cc1	-2	38*	0	3	0	-5
CCOc1cc(/C=C(\CC(=O)O)c2nc3ccccc3s2)ccc1OC	-1	-4	-2	-13	0	-6
CC(C)C1OC2(C)OC(=N)C1(C#N)C(C#N)(C#N)C2c1ccccc1 (stereo unspecified)	-2	0	-3	-1	0	-10
CC(C)Nc1nc(NCCOc2ccccc2)c2sccc2n1	/	/	/	/	0	/
CCOC(=O)c1c(NC(=O)C2CCCCC2)sc2c1CCN(CC)C2	-1	45*	-1	0	0	-11
COc1cc2c(cc1OC)C(c1ccc3c(c1)Cc1ccccc1-3)OC(=O)C2 (stereo unspecified)	/	/	/	/	0	/
CCOCCCn1c(=S)[nH]c2cc(C(=O)NC3CCCC(C)C3C)ccc2c1=O (stereo unspecified)	-1	62*	0	9	-1	-16
O=C(Nc1ccccc1Cl)c1cc(C2CCCCN2C(=O)c2cccs2)on1 (stereo unspecified)	/	/	/	/	0	/
COc1cc(NC(=S)Nc2ccccn2)cc(OC)c1	-1	44*	2	7	1	-6
CC(C)NC(=O)NS(=O)(=O)c1cnccc1NC1CC2CCC1C2 (stereo unspecified)	0	69*	1	-1	-1	-11
COC(=O)[C@]12CCCCC=C1N(Cc1ccccc1)C(=O)[C@H](CC(=O)N1CCC(c3ccccc3)CC1)C2	/	/	/	/	0	/
Cc1cc(C)cc(NC(=O)CSc2nc(=O)n(CCN3CCOCC3)c3c2CCCC3)c1	-1	52*	-2	9	0	-13
COc1ccc(OCC(O)CN(C)C(=O)/C=C/c2cccc([N+](=O)[O-])c2)cc1 (stereo unspecified)	-2	86*	-3	1	0	-9
